Source: PubChem BioAssay
The list is not random: actives were taken first. Their share in the collection is about 5.8%.
IDH1 mut inh = IDH1 R132H (human) inhibition; O75874; inhibition, % at 10 µM; actives 0.18% (n = 70,000); IDH1 R132H reductase, diaphorase/resazurin fluorescence, 60 min; in the data active = inhibition above about 34%; inconclusive = no clear call, values can overlap the other calls; inactive = below about 11%;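 note: 0% = DMSO and 100% = no enzyme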
Target sequence (O75874 whole entry R132H): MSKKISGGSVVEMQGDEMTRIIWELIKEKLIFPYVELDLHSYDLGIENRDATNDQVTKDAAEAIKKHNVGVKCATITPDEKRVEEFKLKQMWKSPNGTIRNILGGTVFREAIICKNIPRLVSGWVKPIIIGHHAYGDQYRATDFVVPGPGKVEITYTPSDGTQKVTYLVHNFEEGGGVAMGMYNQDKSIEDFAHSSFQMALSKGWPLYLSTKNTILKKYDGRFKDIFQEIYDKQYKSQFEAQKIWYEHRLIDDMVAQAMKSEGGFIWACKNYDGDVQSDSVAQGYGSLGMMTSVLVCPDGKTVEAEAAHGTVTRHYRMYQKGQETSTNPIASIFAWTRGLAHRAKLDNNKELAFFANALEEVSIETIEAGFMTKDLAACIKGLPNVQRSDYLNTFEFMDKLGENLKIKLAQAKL
Pf Dd2 inh = blocks growth of Plasmodium falciparum Dd2 parasites; AID 1159554; actives 2.3% (n = 94,000); P. falciparum Dd2 growth, SYBR Green, 72 h; hits give low values; activity change, % at 10 µM; in the data active = activity change below about -80%; inconclusive = no clear call, values can overlap the other calls
T cruzi growth-1 = T. cruzi proliferation inhibition | inhibition, % at 8.34 µM | AID 624255 | actives 5.9% (n = 77,000) | T. cruzi beta-gal in NIH3T3, GalScreen luminescence, 90 h;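 active = mean inhibition above about 93%, with at least 55% of replicates each passing it, limit read from the data, passing the limit was not always enough; inconclusive = only one of those two conditions holds; inactive = neither condition holds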
GASC1 inh = KDM4C (human) demethylase inhibition | inhibition, % at 12.5 µM | actives 0.15% (n = 96,000) | AID 720574 | GST-KDM4C 2-372, H3K9me3 peptide, LANCE TR-FRET | Q9H3R0;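 active = mean replicate inhibition above about 25%, with at least 55% of replicates also reaching it, limit read from the data, passing the limit was not always enough; inconclusive = only one of those two conditions met; inactive = neither condition met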
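Material: GST-tagged GASC-1 (JMJD2C) catalytic fragment, aa 2-372 / Quantity: enzyme final amount 10 nM / Medium: HEPES buffer, pH 7.5, plus ascorbate / Doses: one test concentration per compound / Incubation: 30 min reaction, 60 min detection, RT / Measured by: LANCE TR-FRET / Read-out: inhibition from TR-FRET ratio decrease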
T cruzi growth-2 = inhibitors of T. cruzi proliferation; shares compounds with T cruzi growth-1; T. cruzi beta-gal in NIH3T3, GalScreen luminescence, 90 h; inhibition, % at 8.35 µM; actives 72% (n = 5,600); AID 651739;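 active = mean replicate inhibition above about 95% and at least 55% of replicates individually reaching it, limit read from the data; inconclusive = only one of the two criteria is met; inactive = neither criterion is met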
T cruzi growth-3 = Trypanosoma cruzi proliferation inhibition. T. cruzi beta-gal in NIH3T3, GalScreen luminescence, 90 h. actives 21% (n = 5,600). shares compounds with T cruzi growth-1. inhibition, % at 2.09 µM;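 active = mean inhibition above about 95%, with at least 55% of replicates also reaching it, limit read from the data; inconclusive = meets just one of the two conditions; inactive = meets neither condition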;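 note: plate controls were neutral control median for no effect and positive control median for full effect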
3T3 cytotox = kills mouse NIH/3T3 fibroblasts; shares compounds with T cruzi growth-1; NIH/3T3 viability, CellTiter-Glo ATP luminescence, 90 h; cytotoxicity (signal decrease), % at 8.35 µM; actives 14% (n = 5,600);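 active = mean signal decrease across replicates above about 35% based on untreated-well scatter, with enough replicates individually passing, limit read from the data; inconclusive = no rule stated though some were filed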;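 note: 0% = median of neutral control wells and 100% = median of positive control wells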
NIH3T3 tox 2 = NIH/3T3 (mouse) viability loss; actives 56% (n = 5,600); shares compounds with T cruzi growth-1; NIH/3T3 viability, CellTiter-Glo ATP luminescence, 90 h; inhibition, % at 24.9 µM;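 active = mean loss of cell viability signal at or above a set limit, and enough replicates individually reaching it; inconclusive = meets only the mean limit or only the replicate share; inactive = meets neither condition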;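 note: 0% = median of neutral control wells and 100% = median of positive control wells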
An asterisk follows results filed as active.

Results for CCCc1cn([C@H]2C[C@@H]3O[C@H](CO)CC[C@@H]3O[C@@H]2CCc2ccc(-c3cccc(OC)c3)cc2)nn1 ?
Pf Dd2 inh: -69

What do the screens show for `O=C(c1cccnc1)N1CC[C@@H]2[C@@H](CO)Nc3ccc(-c4ccc(F)cc4)cc3[C@@H]21`?
Pf Dd2 inh: 15; T cruzi growth-1: 67; GASC1 inh: 1

How did C[C@@H]1CN([C@H](C)CO)C(=O)c2cc(NC(=O)Nc3ccc4c(c3)OCO4)ccc2O[C@@H]1CN(C)Cc1ccc(C(=O)Nc2ccccc2N)cc1 do in these assays?
Pf Dd2 inh: -78; T cruzi growth-1: 63; GASC1 inh: 0

Results for Cc1ccc(S(=O)(=O)N(C)C[C@@H]2OCCCC[C@H](C)Oc3ccc(NC(=O)NC4CCCCC4)cc3C(=O)N([C@H](C)CO)C[C@@H]2C)cc1 ?
Pf Dd2 inh: -48; T cruzi growth-1: 99*; GASC1 inh: 0; T cruzi growth-2: 107*; T cruzi growth-3: 64; 3T3 cytotox: -7; NIH3T3 tox 2: 0

How did Cc1noc(C)c1S(=O)(=O)N(C)C[C@@H]1OCCCC[C@@H](C)Oc2ccc(NS(=O)(=O)c3cccs3)cc2C(=O)N([C@H](C)CO)C[C@@H]1C do in these assays?
Pf Dd2 inh: 0; GASC1 inh: 1

How did C[C@H](CO)N1C[C@H](C)[C@H](CN(C)C(=O)c2ccc3c(c2)OCO3)Oc2cc(-c3ccncc3)ccc2S1(=O)=O do in these assays?
IDH1 mut inh: 0; Pf Dd2 inh: -38; T cruzi growth-1: 104*; GASC1 inh: 0; T cruzi growth-2: 81; T cruzi growth-3: 59; 3T3 cytotox: 16; NIH3T3 tox 2: 28*

What do the screens show for `N#C[C@H]1[C@@H](c2ccc(/C=C/c3ccccc3)cc2)[C@@H](CO)N1C(=O)C1CCCCC1`?
Pf Dd2 inh: -25; T cruzi growth-1: 98*; GASC1 inh: -1; T cruzi growth-2: 96*; T cruzi growth-3: inconclusive; 3T3 cytotox: 15; NIH3T3 tox 2: 90*

How did C[C@@H]1CN([C@H](C)CO)C(=O)c2cc(NC(=O)Cc3cn(C)c4ccccc34)ccc2O[C@H]1CN(C)S(=O)(=O)c1ccccc1 do in these assays?
IDH1 mut inh: -29; Pf Dd2 inh: -29; T cruzi growth-1: 15; GASC1 inh: 0

What do the screens show for `O=C(NC[C@H]1N[C@@H](CO)[C@H]1c1ccc(-c2ccccc2)cc1)c1ccccc1F`?
Pf Dd2 inh: -32; T cruzi growth-1: 76; GASC1 inh: -3

Results for O=C(Nc1ccccc1)N1CCCCN2[C@H](C1)[C@H](c1ccc(C3=CCCCC3)cc1)[C@@H]2CO ?
Pf Dd2 inh: -74; T cruzi growth-1: 110*; GASC1 inh: -1; T cruzi growth-2: 109*; T cruzi growth-3: 78; 3T3 cytotox: 16; NIH3T3 tox 2: 79*

How did COc1cccc(S(=O)(=O)Nc2ccc3c(c2)[C@@H]2C[C@@H](CC(=O)NCc4cccc(F)c4)O[C@@H](CO)[C@@H]2O3)c1 do in these assays?
IDH1 mut inh: 0; Pf Dd2 inh: -37; T cruzi growth-1: 85; GASC1 inh: -3

Results for COc1ccc(C#Cc2ccc([C@H]3[C@@H](CO)N4CCCCN(C(=O)Nc5ccccc5F)C[C@H]34)cc2)cc1 ?
Pf Dd2 inh: -77; T cruzi growth-1: 84; GASC1 inh: 14

What do the screens show for `CC(C)CC#Cc1ccc([C@@H]2[C@H](CO)N3CCCCN(C(=O)c4ccc5c(c4)OCO5)C[C@@H]23)cc1`?
Pf Dd2 inh: -42; T cruzi growth-1: 106*; GASC1 inh: 1; T cruzi growth-2: 104*; T cruzi growth-3: 64; 3T3 cytotox: 31; NIH3T3 tox 2: 105*

How did C[C@@H]1CN([C@H](C)CO)C(=O)c2cc(NS(C)(=O)=O)ccc2O[C@@H](C)CCCCO[C@@H]1CN(C)Cc1ccc(C(F)(F)F)cc1 do in these assays?
IDH1 mut inh: -3; Pf Dd2 inh: -52; T cruzi growth-1: 67; GASC1 inh: -1

What do the screens show for `N#C[C@H]1[C@H](c2ccc(-c3ccc(F)cc3)cc2)[C@@H](CO)N1C(=O)Cc1ccccc1`?
Pf Dd2 inh: -9; T cruzi growth-1: inconclusive; GASC1 inh: 0; T cruzi growth-2: 98*; T cruzi growth-3: 49; 3T3 cytotox: 40*; NIH3T3 tox 2: 96*

How did CO[C@H]1CN(C)C(=O)c2cc(NC(=O)Nc3c(C)noc3C)ccc2OC[C@@H](C)N(CCC(F)(F)F)C[C@@H]1C do in these assays?
IDH1 mut inh: 0; Pf Dd2 inh: -52; T cruzi growth-1: -26; GASC1 inh: -1

Results for COc1cccc(CN2C[C@@H]3N[C@H](C2)C3c2ccc(-c3ccccc3F)cc2)c1 (stereo partly specified) ?
Pf Dd2 inh: -56; GASC1 inh: 0

What do the screens show for `N#Cc1ccc(-c2ccc3c(c2)[C@@H]2[C@@H](CCN2S(=O)(=O)c2ccccc2F)[C@H](CO)N3)cc1`?
Pf Dd2 inh: 24; T cruzi growth-1: 36; GASC1 inh: 0

What do the screens show for `CCCC#Cc1ccc2c(c1)O[C@@H](CN(C)C(C)=O)[C@@H](C)CN([C@@H](C)CO)S2(=O)=O`?
IDH1 mut inh: 0; Pf Dd2 inh: -41; GASC1 inh: 0

What do the screens show for `Cc1ccc(S(=O)(=O)N(C)C[C@H]2Oc3ccc(NC(=O)Cc4cn(C)c5ccccc45)cc3C(=O)N([C@@H](C)CO)C[C@@H]2C)cc1`?
IDH1 mut inh: -2; Pf Dd2 inh: -78; T cruzi growth-1: 36; GASC1 inh: -3

How did CCS(=O)(=O)N1CCCCN2[C@H](CO)[C@@H](c3ccc(-c4cccc(C#N)c4)cc3)[C@@H]2C1 do in these assays?
Pf Dd2 inh: -89*; T cruzi growth-1: 108*; GASC1 inh: -2; T cruzi growth-2: 68; T cruzi growth-3: 0; 3T3 cytotox: 14; NIH3T3 tox 2: 69*

How did C[C@H](CO)N1C[C@H](C)[C@H](CN(C)Cc2ccc(-c3ccccc3)cc2)Oc2cc(C#CC(C)(C)O)ccc2S1(=O)=O do in these assays?
Pf Dd2 inh: -54; T cruzi growth-1: 122*; GASC1 inh: -2; T cruzi growth-2: 92; T cruzi growth-3: 116*; 3T3 cytotox: 51*; NIH3T3 tox 2: 104*
